Values joined by “and” are separate entries in the source; they are usually repeats but may differ in a detail not shown here. Equal values may be shown once.
Key:
Assay type in all cases: physicochemical
[1] = Absorption spectroscopy of bacteriochlorins; settings: for Bmax abs / IQy/IB / Qy abs / Qy abs fwhm / ∑Qy/∑B: room temperature; for bathochromic shift in the Qy band relative to that for B2: in DMF or water
[2] = Fluorescence emission spectroscopy of bacteriochlorins; settings: for Qy em / Qy em fwhm: room temperature
Outline: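 Absorption and fluorescence spectra were recorded at room temperature in DMF and in […] water (one analogue in DMSO). The Qy/B ratio is the ratio of integrated Qy to integrated B absorption intensity. The Stokes shift is the Qy fluorescence maximum minus the Qy absorption peak.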

[3] = Excited-state photophysical properties; settings: for Φf (fluorescence quantum yield) / Φisc (intersystem crossing yield) / τS (lifetime of lowest singlet excited state) / kf^−1 / kic^−1 / kisc^−1 / Φic (internal conversion yield): room temperature; for kf^−1 / kic^−1 / kisc^−1: kx = Φx/τS; for Φic (internal conversion yield): Φic = 1 - Φf - Φisc
[4] = Water solubility / aggregation by absorption versus concentration in water; settings: neat deionized water, 1000-fold concentration range (∼200–700 µM to ∼0.20–0.70 µM)
Outline: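 Absorption spectra were taken in neat deionized water over a ~1000-fold concentration range (~200–700 µM to ~0.20–0.70 µM). Pathlength was changed reciprocally ([…]), and spectra were normalized at the Qy band. Concentration was calculated from absorbance in the 1-cm cuvette assuming ε(Qy) = 120,000 M−1cm−1.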

Row | Bmax abs ([1]; DMF) [nm] | IQy/IB ([1]; DMF) | Qy abs ([1]; DMF) [nm] | Qy abs fwhm ([1]; DMF) [nm] | ∑Qy/∑B ([1]; DMF) | Bmax abs ([1]; water with 5% DMF as cosolvent) [nm] | IQy/IB ([1]; water with 5% DMF as cosolvent) | Qy abs ([1]; water with 5% DMF as cosolvent) [nm] | Qy abs fwhm ([1]; water with 5% DMF as cosolvent) [nm] | ∑Qy/∑B ([1]; water with 5% DMF as cosolvent) | Qy em ([2]; DMF) [nm] | Qy em fwhm ([2]; DMF) [nm] | Qy em ([2]; water with 5% DMF as cosolvent) [nm] | Qy em fwhm ([2]; water with 5% DMF as cosolvent) [nm] | Φf (fluorescence quantum yield) ([3]; DMF) | Φisc (intersystem crossing yield) ([3]; DMF) | τS (lifetime of lowest singlet excited state) ([3]; DMF) | kf^−1 ([3]; DMF) [ns] | kic^−1 ([3]; DMF) [ns] | kisc^−1 ([3]; DMF) [ns] | Substance | further results
1 | 373 | 0.79 | 750 | 24 | 0.42 | 369 | 0.75 | 751 | 26 | 0.40 | 756 | 27 | 760 | 31 | 0.11 | 0.32 | 3.02 ns | 27 | 5 | 9 | 3,13-Dimethoxycarbonyl-2,12-bis[3,5-bis(3,6,9,12,15,18,21,24-octaoxahexacosanyl-26-amidomethyl)phenyl]-5-methoxy-8,8,18,18-tetramethylbacteriochlorin [II] | bathochromic shift in the Qy band relative to that for B2 [1]: ~25 nm; (Stokes) shift of Qy fluorescence maximum from Qy absorption peak ([2]; water): 8–9 nm; Φic (internal conversion yield) ([3]; DMF): 0.57; reduction of Φf in water vs DMF [3]: 29%; Φf (fluorescence quantum yield) ([3]; water with 5% DMF as cosolvent): 0.078; Φisc (intersystem crossing yield) ([3]; water with 5% DMF as cosolvent): 0.31; τS (lifetime of lowest singlet excited state) ([3]; water with 5% DMF as cosolvent): 2.96 ns; kf^−1 ([3]; water with 5% DMF as cosolvent): 38 ns; kic^−1 ([3]; water with 5% DMF as cosolvent): 5 ns; kisc^−1 ([3]; water with 5% DMF as cosolvent): 10 ns; Φic (internal conversion yield) ([3]; water with 5% DMF as cosolvent): 0.61
2 | 377 | 0.63 | 754 | 30 | 0.55 | 368 | 0.62 | 753 | 32 | 0.52 | 760 | 31 | 759 | 33 | 0.12 | 0.33 | 3.46 ns | 28 | 6 | 10 | 2,12-Bis[3,5-bis(11-methoxy-3,6,9-trioxaundecylamidomethyl)phenyl]-15-(7-carboxy-1-heptyl)-3,13-dimethoxycarbonyl-5-methoxy-8,8,18,18-tetramethylbacteriochlorin [B4] | bathochromic shift in the Qy band relative to that for B2 [1]: ~28 nm; Φic (internal conversion yield) ([3]; DMF): 0.55; reduction of Φf in water vs DMF [3]: 71%; Φf (fluorescence quantum yield) ([3]; water with 5% DMF as cosolvent): 0.035; Φisc (intersystem crossing yield) ([3]; water with 5% DMF as cosolvent): 0.31; τS (lifetime of lowest singlet excited state) ([3]; water with 5% DMF as cosolvent): 3.21 ns; kf^−1 ([3]; water with 5% DMF as cosolvent): 92 ns; kic^−1 ([3]; water with 5% DMF as cosolvent): 5 ns; kisc^−1 ([3]; water with 5% DMF as cosolvent): 10 ns; Φic (internal conversion yield) ([3]; water with 5% DMF as cosolvent): 0.65
3 | 375 | 0.78 | 808 | 32 | 0.50 | 376 | 0.50 | 819 | 36 | 0.38 | 819 | 35 | 834 | 44 | 0.13 | 0.29 | 1.7 ns and 1.70 ns | 13 | 3 | 6 | 2,12-Bis[3,5-bis(3,6,9,12,15,18,21,24-octaoxahexacosanyl-26-amidomethyl)phenyl]-15^2-N-(3-carboxypropyl)-3-methoxycarbonyl-5-methoxy-8,8,18,18-tetramethylbacteriochlorin-13,15-dicarboimide [B5] | bathochromic shift of the Qy absorption band compared to B4 and II ([1]; DMF and water): ~50 nm; aggregation in water from absorption versus concentration [4]: obvious band broadening indicating some degree of aggregation; (Stokes) shift of Qy fluorescence maximum from Qy absorption peak ([2]; DMF): 11 nm; (Stokes) shift of Qy fluorescence maximum from Qy absorption peak ([2]; water): 15 nm; difference in kf between the two media (DMF and water) ([3]; DMF versus water): 6.5 fold; Φic (internal conversion yield) ([3]; DMF): 0.58; reduction of Φf in water vs DMF [3]: 87%; Φf (fluorescence quantum yield) ([3]; water with 5% DMF as cosolvent): 0.017; Φisc (intersystem crossing yield) ([3]; water with 5% DMF as cosolvent): 0.08; τS (lifetime of lowest singlet excited state) ([3]; water with 5% DMF as cosolvent): 1.4 ns and 1.40 ns; kf^−1 ([3]; water with 5% DMF as cosolvent): 84 ns; kic^−1 ([3]; water with 5% DMF as cosolvent): 2 ns; kisc^−1 ([3]; water with 5% DMF as cosolvent): 18 ns; Φic (internal conversion yield) ([3]; water with 5% DMF as cosolvent): 0.90
4 | 375 | 0.74 | 741 | 23 | 0.52 | 374 | 0.81 | 742 | 24 | 0.57 | 748 | 27 | 750 | 28 | 0.21 | 0.47 | 3.27 ns | 15 | 10 | 7 | 15-[4-(3-Carboxyethyl)phenyl]-3,13-dimethoxycarbonyl-2,12-bis[3,5-bis(3,6,9,12,15,18,21,24-octaoxahexacosanyl-26-amidomethyl)phenyl]-5-methoxy-8,8,18,18-tetramethylbacteriochlorin [B3] | bathochromic shift in the Qy band relative to that for B2 [1]: ~16 nm; (Stokes) shift of Qy fluorescence maximum from Qy absorption peak ([2]; water): 8–9 nm; Φic (internal conversion yield) ([3]; DMF): 0.32; reduction of Φf in water vs DMF [3]: 38%; Φf (fluorescence quantum yield) ([3]; water with 5% DMF as cosolvent): 0.13; Φisc (intersystem crossing yield) ([3]; water with 5% DMF as cosolvent): 0.45; τS (lifetime of lowest singlet excited state) ([3]; water with 5% DMF as cosolvent): 3.39 ns; kf^−1 ([3]; water with 5% DMF as cosolvent): 27 ns; kic^−1 ([3]; water with 5% DMF as cosolvent): 8 ns; kisc^−1 ([3]; water with 5% DMF as cosolvent): 8 ns; Φic (internal conversion yield) ([3]; water with 5% DMF as cosolvent): 0.42
